# Reference: ChEMBL document CHEMBL4665728, “Synthesis and evaluation of 1,2,4-oxadiazole derivatives as potential anti-inflammatory agents by inhibiting NF-κB signaling pathway in LPS-stimulated RAW 264.7 cells” (Bioorg Med Chem Lett, 2020)
# The source made the active and inactive calls. The rule behind the calls is not given here.
# Tests used:
# [1] = test system: RAW264.7; assay: Antiinflammatory activity against mouse RAW264.7 cells assessed as inhibition of LPS-stimulated NO production at 20 uM relative to control; format: functional; set-up: scale not given: the % may be the effect or the level left
# In short: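 NO production by RAW264.7 cells stimulated with LPS; inhibitory ratio expressed relative to the LPS-treated group.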
# [2] = Cytotoxicity against mouse RAW 264.7 assessed as cell viability at 20 uM incubated for 24 hrs by MTT assay (reference value: 100%); format: cell-based, RAW264.7; conditions: RAW 264.7 cells, read-out: Activity
# In short: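 MTT viability of RAW264.7 cells at 20 µM, expressed as percent of DMSO vehicle control (100%); above 75% viability counted as non-toxic; doxorubicin used as control drug.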
# [3] = test system: RAW264.7; assay: Antiinflammatory activity against mouse RAW264.7 cells assessed as inhibition of TNFalpha-stimulated NF-kappaB activation by luciferase assay; format: functional, cell-based
# [4] = test system: RAW264.7; assay: Antiinflammatory activity against mouse RAW264.7 cells assessed as inhibition of LPS-stimulated NO production; format: functional, cell-based
# In short: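 IC50 for inhibition of NO release by LPS-stimulated RAW264.7 macrophages; IC50 taken as the mean of three independent experiments.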
# [5] = test system: RAW264.7; assay: Antiinflammatory activity against mouse RAW264.7 cells assessed as reduction in LPS-induced IL6 mRNA expression at 3 to 6 uM incubated for 24 hrs by qRT-PCR analysis; format: functional, cell-based; conditions: dose microM 3-6, time 24.0 hrs
# In short: (§1)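 Cells co-treated with compound at several concentrations plus LPS (1 µg/mL) for 24 h; IL-6, IL-1β and TNFα mRNA by qRT-PCR, expressed as ratio to reference gene; mean ± SD, n = 3.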
# [6] = test system: RAW264.7; assay: Antiinflammatory activity against mouse RAW264.7 cells assessed as reduction in LPS-induced p65 phosphorylation at 3 to 6 uM incubated for 45 mins by Western blot analysis; format: functional, cell-based; conditions: dose microM 3-6, time 45.0 min
# In short: (§2)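 RAW264.7 cells treated with a range of concentrations for 45 min; phospho-p65, p65, IκBα and β-actin detected by Western blot; three independent experiments.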
# [7] = test system: RAW264.7; assay: Antiinflammatory activity against mouse RAW264.7 cells assessed as reduction in LPS-induced IkappaBalpha phosphorylation at 3 to 6 uM incubated for 45 mins by Western blot analysis; format: functional, cell-based; conditions: dose microM 3-6, time 45.0 min; in short: as §2
# [8] = test system: RAW264.7; assay: Antiinflammatory activity against mouse RAW264.7 cells assessed as inhibition of LPS-stimulated iNOS protein expression at 3 to 6 uM preincubated followed by LPS addition by Western blot analysis; format: functional, cell-based; conditions: dose microM 3-6
# In short: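 iNOS protein in LPS-stimulated RAW264.7 cells detected by Western blotting; mean ± SD, n = 3.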
# [9] = test system: RAW264.7; assay: Antiinflammatory activity against mouse RAW264.7 cells assessed as inhibition of LPS-stimulated nuclear translocation of p65 at 20 uM preincubated for 1 hr followed by LPS addition and measured after 24 hrs by fluorescence microscopic method; format: functional, cell-based
# In short: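 RAW264.7 cells pretreated 1 h, then stimulated with LPS (1 µg/mL) or vehicle for 24 h; p65 immunostained and localisation viewed in overlaid fluorescence images; three individual experiments.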
# [10] = test system: RAW264.7; assay: Antiinflammatory activity against mouse RAW264.7 cells assessed as degradation in LPS-induced IkappaBalpha phosphorylation at 3 to 6 uM incubated for 45 mins by Western blot analysis; format: functional, cell-based; conditions: dose microM 3-6, time 45.0 min; in short: as §2
# [11] = test system: RAW264.7; assay: Antiinflammatory activity against mouse RAW264.7 cells assessed as reduction in LPS-induced IL1beta mRNA expression at 3 to 6 uM incubated for 24 hrs by qRT-PCR analysis; format: functional, cell-based; conditions: dose microM 3-6, time 24.0 hrs; in short: as §1
# [12] = test system: RAW264.7; assay: Cytotoxicity against mouse RAW 264.7 assessed as reduction in cell viability up to 100 uM incubated for 24 hrs by MTT assay; format: cell-based; conditions: raw264.7, 24 h
# In short: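 MTT viability of RAW264.7 cells across 0 to 100 µM, compared with vehicle control.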
# [13] = test system: RAW264.7; assay: Antiinflammatory activity against mouse RAW264.7 cells assessed as reduction in LPS-induced TNFalpha mRNA expression at 3 to 6 uM incubated for 24 hrs by qRT-PCR analysis; format: functional, cell-based; conditions: dose microM 3-6, time 24.0 hrs; in short: as §1
Compound,Activity [1],"viability at 24 h, 20 µM [2]",further results
c1ccc(-c2nc(C3CCCC3)no2)cc1,34.28%,85.4%,
Cc1ccc(-c2nc(-c3ccc4[nH]ccc4c3)no2)cc1,,51.2%,
c1ccc(-c2nc(-c3cnccn3)no2)cc1,,46.2%,
c1ccc(Cc2noc(-c3ccccc3)n2)cc1,39.33%,89.6%,
C1=CCC(c2nc(-c3ccc4[nH]ccc4c3)no2)C1,,24.3%,
c1ccc(-c2nc(-c3c[nH]c4ccccc34)no2)cc1,,11.6%,
c1ccc(-c2nc(-c3cccc4[nH]ccc34)no2)cc1,45.71%,64.3%,IC50 [3]: 13.8 µM; IC50 [4]: 27 µM
Fc1ccc(-c2nc(-c3ccc4[nH]ccc4c3)no2)cc1,,16.8%,
C#Cc1ccc(-c2nc(-c3ccc4[nH]ccc4c3)no2)cc1,,23.6%,
COc1cccc(-c2nc(-c3ccc4[nH]ccc4c3)no2)c1,53.94%,88.1%,
Fc1cccc(-c2nc(-c3ccc4[nH]ccc4c3)no2)c1,,17.2%,
CSc1ccc(-c2nc(-c3ccc4[nH]ccc4c3)no2)cc1,,22.8%,
C[C@@H]1C[C@H]2[C@@H]3CCC4=CC(=O)C=C[C@]4(C)[C@@]3(F)[C@@H](O)C[C@]2(C)[C@@]1(O)C(=O)CO [DEXAMETHASONE],,,IC50 [4]: 4.16 µM
c1ccc(-c2nc(-c3cccc4ccccc34)no2)cc1,59.89%,90.4%,
Cc1ccccc1-c1nc(-c2ccc3[nH]ccc3c2)no1,47.22%,85.3%,
c1coc(-c2nc(-c3ccc4[nH]ccc4c3)no2)c1,86.6%,99%,Activity [5]: Dose-dependent effect; Activity [6]: Active; Activity [7]: Dose-dependent effect; IC50 [3]: 1.35 µM; Activity [8]: Active; IC50 [4]: 12.8 µM; Activity [9]: Active; Activity [10]: Dose-dependent effect; Activity [11]: Dose-dependent effect; Activity [12]: Non-Toxic; Activity [13]: Dose-dependent effect

Compound,Activity [1],"viability at 24 h, 20 µM [2]",further results
c1ccc(-c2noc(-c3ccccc3)n2)cc1,,42.1%,
C(=C\c1noc(-c2ccccc2)n1)/c1ccccc1,,28.2%,
Oc1ccc(-c2nc(-c3ccc4[nH]ccc4c3)no2)cc1,,36.5%,
c1ccc(-c2nc(-c3ccncc3)no2)cc1,43.13%,89%,
c1ccc(-c2nc(-c3ccc4cc[nH]c4c3)no2)cc1,,31%,
COc1ccccc1-c1nc(-c2ccc3[nH]ccc3c2)no1,,45%,
c1ccc(-c2nc(-c3ccc4ccccc4c3)no2)cc1,63.58%,86.2%,
c1ccc(-c2nc(Cc3cccc4ccccc34)no2)cc1,41.64%,92.8%,
c1ccc(-c2nc(-c3ccc4[nH]ccc4c3)no2)cc1,46.76%,79.4%,
CC(C)C[C@H](NC(=O)[C@H](Cc1ccccc1)NC(=O)c1cnccn1)B(O)O [BORTEZOMIB],,,IC50 [3]: 0.03 µM
c1cc2cc(-c3noc(C4CCC4)n3)ccc2[nH]1,57.58%,85.4%,
Fc1ccccc1-c1nc(-c2ccc3[nH]ccc3c2)no1,,26.4%,
c1ccc(-c2nc(Cc3cccs3)no2)cc1,48.24%,85.2%,
c1cc2cc(-c3noc(C4CCCCC4)n3)ccc2[nH]1,,68.8%,
COc1ccc(-c2nc(-c3ccc4[nH]ccc4c3)no2)cc1,,41.3%,
c1cc2cc(-c3noc(C4CCOCC4)n3)ccc2[nH]1,2.75%,95.7%,
